This note sets out measurements from PubChem BioAssay.

A short description of assay [1]: nonspecific flux increase, KCNQ1-free cells – parental CHO cells, counter-screen for KCNQ1 potentiator project (AID 493006;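 active = duplicate-averaged activation above buffer control mean plus 5 SD of those controls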;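 for activation: fluorescence ratio of max minus min over baseline after K+ and Tl+ depolarization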). To be noted: parental CHO-K1 cells, FluxOR thallium flux, at 10 µM; active compounds read high. A digest of the protocol:
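Assay system: parental CHO-K1 cells lacking KCNQ1, loaded with FluxOR thallium dye; timing: dye 90 min RT, compound 20 min RT; signal: kinetic thallium-flux fluorescence; repeats: duplicate wells per compound, percent values averaged; benchmarks: buffer and R-L3 controls; reagent: Potassium/thallium depolarization pulse; read-out: fluorescence change ratio scaled 0% buffer, 100% R-L3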

Assay [2] has as its target Potassium voltage-gated channel subfamily KQT member 1 (Homo sapiens) (UniProt P51787). Kind of assay: enhancement of KCNQ1 channel thallium flux – FluxOR thallium flux, CHO cells, duplicates, confirmation (AID 493007).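 For outcome: cells depolarized by a potassium plus thallium sulfate stimulus after compound.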 The following applies: KCNQ1 cell line, FluxOR thallium flux fluorescence, at 10 µM; active compounds read high, % of reference activator effect, buffer zero. A digest of the protocol:
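material = CHO cells stably expressing the KCNQ1 potassium channel | repeats = duplicate wells per compound | measure = percent activation between buffer and R-L3 responses | signal = FluxOR thallium-flux fluorescence, kinetic read | schedule = FluxOR dye loading 90 min, compound exposure 20 min, room temperature | control set = buffer and R-L3 controls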

Assay [3] concerns the target Potassium voltage-gated channel subfamily KQT member 2 (Rattus norvegicus) (UniProt O88943). Description: KCNQ2 thallium flux enhancement – KCNQ2-CHO-K1 cells, selectivity assay for KCNQ1 potentiator project (AID 493009;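 active = mean duplicate potentiation above the buffer control mean plus 5 SD of buffer wells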;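 note: assay conditions were tuned for KCNQ1 rather than KCNQ2 modulators; signal is max minus min fluorescence divided by baseline after thallium stimulus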). The following applies: FluxOR thallium flux fluorescence, at 10 µM; active compounds read high, scaled: buffer 0, activator control 100.
The target in assay [4] is Potassium voltage-gated channel subfamily KQT member 1 (Homo sapiens) (UniProt P51787). Description: KCNQ1 activators by electrophysiology – IonWorks patch clamp, KCNQ1-CHO cells, orthogonal assay for KCNQ1 potentiator project, confirmation (AID 493184;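 active = current rise at least 3 SD above the untreated control mean in each of two repeat wells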). To be noted: automated patch clamp current, at 10 µM; active compounds read high. Put shortly: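 Assay system – CHO cells carrying KCNQ1 · Medium – pH 7.4 external bath · Probe or stimulus – depolarizing pulse to +40 mV from -90 mV · Compound dosing – one dose, 10 µM final · Measured by – automated perforated-patch electrophysiology · Measure – % potentiation of steady-state current relative to pre-compound · Repeats – two replicates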
Chain of Potassium voltage-gated channel subfamily KQT member 1 (Homo sapiens) (P51787 whole entry, looked up): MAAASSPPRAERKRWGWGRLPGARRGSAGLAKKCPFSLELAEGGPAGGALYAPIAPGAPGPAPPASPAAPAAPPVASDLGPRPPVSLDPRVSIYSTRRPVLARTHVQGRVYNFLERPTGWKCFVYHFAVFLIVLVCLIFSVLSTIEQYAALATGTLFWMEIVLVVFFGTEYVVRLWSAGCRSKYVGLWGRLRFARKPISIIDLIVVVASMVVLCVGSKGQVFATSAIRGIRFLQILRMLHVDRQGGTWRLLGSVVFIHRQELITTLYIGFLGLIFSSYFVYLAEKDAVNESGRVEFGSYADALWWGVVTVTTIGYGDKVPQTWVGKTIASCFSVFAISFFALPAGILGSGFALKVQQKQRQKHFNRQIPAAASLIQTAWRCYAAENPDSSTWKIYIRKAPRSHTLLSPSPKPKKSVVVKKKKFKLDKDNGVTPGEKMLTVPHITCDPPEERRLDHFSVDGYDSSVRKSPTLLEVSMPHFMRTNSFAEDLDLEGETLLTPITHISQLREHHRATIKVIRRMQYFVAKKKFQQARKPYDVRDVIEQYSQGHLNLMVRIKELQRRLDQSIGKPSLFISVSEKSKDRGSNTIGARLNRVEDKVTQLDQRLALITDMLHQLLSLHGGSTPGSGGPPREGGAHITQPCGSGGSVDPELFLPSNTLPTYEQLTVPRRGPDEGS

The source made the active and inactive calls.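 Rule for the calls, unless noted: active = potentiation averaged over duplicate wells exceeding buffer-only control mean by more than 3 SD; inactive = the rest.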

Chain of Potassium voltage-gated channel subfamily KQT member 2 (Rattus norvegicus) (O88943 whole entry, looked up): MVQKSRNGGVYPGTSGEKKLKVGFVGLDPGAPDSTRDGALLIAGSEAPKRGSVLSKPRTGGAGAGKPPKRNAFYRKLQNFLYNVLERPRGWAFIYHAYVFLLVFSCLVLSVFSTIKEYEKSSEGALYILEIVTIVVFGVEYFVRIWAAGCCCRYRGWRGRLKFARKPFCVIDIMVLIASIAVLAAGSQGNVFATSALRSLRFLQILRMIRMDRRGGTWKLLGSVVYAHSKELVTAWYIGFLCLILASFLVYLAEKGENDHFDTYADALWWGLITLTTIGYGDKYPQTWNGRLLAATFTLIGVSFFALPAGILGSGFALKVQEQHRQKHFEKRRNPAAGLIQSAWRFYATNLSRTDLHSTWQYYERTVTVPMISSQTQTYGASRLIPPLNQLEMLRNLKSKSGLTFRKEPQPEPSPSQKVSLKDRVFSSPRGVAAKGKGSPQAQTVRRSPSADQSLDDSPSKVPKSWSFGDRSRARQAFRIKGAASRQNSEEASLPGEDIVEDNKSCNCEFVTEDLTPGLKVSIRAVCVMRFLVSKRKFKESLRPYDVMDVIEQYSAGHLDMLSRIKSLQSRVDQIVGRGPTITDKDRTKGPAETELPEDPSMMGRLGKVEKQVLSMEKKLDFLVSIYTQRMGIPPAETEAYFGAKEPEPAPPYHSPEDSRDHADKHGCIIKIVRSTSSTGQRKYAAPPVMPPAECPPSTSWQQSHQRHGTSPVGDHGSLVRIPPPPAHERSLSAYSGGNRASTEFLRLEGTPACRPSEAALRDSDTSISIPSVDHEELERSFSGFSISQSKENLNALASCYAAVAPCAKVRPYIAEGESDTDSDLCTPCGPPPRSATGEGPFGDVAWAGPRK

`CNC(=O)c1nnsc1S(=O)c1ccc(Cl)cc1` (stereo not given): the outcome in assay [1], in assay [2], in assay [3] and in assay [4] was inactive.
On to `COc1cc2c(cc1OC)CN(C(=O)CNC(=O)c1ccc(OC(F)F)cc1)CC2`, for which the outcome in assay [1], in assay [2], in assay [3] and in assay [4] was inactive.
As for `Cc1sc2nc(CSc3ccccc3)nc(N3CCN(C)CC3)c2c1C`, the result in assay [1], in assay [2], in assay [3] and in assay [4] was inactive.
On to `O=C(NC(=S)N1CCN(c2ccc(C(F)(F)F)cc2[N+](=O)[O-])CC1)c1cccs1`, for which the activation in assay [1] is 176% (active). In addition, the results for the potentiation in assay [2] and in assay [3] were 75% (active) and 215% (active), respectively. Besides, the outcome in assay [4] was inactive.
On to `Cc1ccc(-n2[nH]c(C)c(/C=N/N3C(=O)c4cccc5cccc(c45)C3=O)c2=O)cc1`, for which the activation in assay [1] is 153% (active). Moreover, the values for the potentiation in assay [2] and in assay [3] were 86% (active) and 225% (active), respectively. Moreover, the outcome in assay [4] was inactive.
With `O=C1CN(c2nc(-c3cccs3)nc3sc4c(c23)CCCC4)CCN1`, in assay [1], the activation was 259% (active). The values for the potentiation in assay [2] and in assay [3] were 415% (active) and 492% (active), respectively. Moreover, the outcome in assay [4] was inactive.
With `CSC(=S)N/N=C(\C)c1ccccc1`, in assay [1], the activation was 246% (active). Also, the potentiation in assay [2] is 50.5% (active); in assay [3] it was 283% (active). In assay [4], the outcome was inactive.
With `COc1cccc2sc(N(CCCN(C)C)C(=O)c3ccc(S(=O)(=O)N4CCCc5ccccc54)cc3)nc12`, the outcome in assay [1], in assay [2], in assay [3] and in assay [4] was inactive.
Take `COc1ccc(/C=C2\SC(=Nc3ccccc3OC)NC2=O)cc1`: the result in assay [1], in assay [2], in assay [3] and in assay [4] was inactive.
Take `O=C(C1CCCCC1)N1CCCC(c2nc3c(nnn3Cc3ccccc3)c(=O)[nH]2)C1` (stereo not given): the outcome in assay [1], in assay [2], in assay [3] and in assay [4] was inactive.
`Cc1cccc(C(=O)Oc2csc(=S)n2C(=O)c2cccc(C)c2)c1`: in assay [1], the activation is 139% (active). The potentiation in assay [2] is 27% (active); in assay [3], 158% (active). The result in assay [4] was inactive.
Turning to `Cc1cc(C)cc(OCC(O)Cn2nc(C)cc2C)c1` (stereo not given), the result in assay [1], in assay [2], in assay [3] and in assay [4] was inactive.
As to `CCn1c(=S)[nH]c2c(c1=O)C(C)(C)Cc1ccccc1-2`, the activation in assay [1] is 150% (active). The outcome in assay [2], in assay [3] and in assay [4] was inactive.
Consider `Nc1nc(N)c(N=Nc2ccc(C(=O)O)cc2)c(N)n1`, for which the outcome in assay [1], in assay [2], in assay [3] and in assay [4] was inactive.
Turning to `CCC1(C)Cc2c(sc3nc(SC)[nH]c(=S)c23)CO1` (stereo not given), the activation in assay [1] was 550% (active). Besides, the potentiation in assay [2] was 194% (active); in assay [3] it was 534% (active). The outcome in assay [4] was inactive.
Regarding `O=C(c1ccccc1NS(=O)(=O)c1ccc(Br)cc1)N1CCOCC1`, in assay [1], the activation was 306% (active). The results for the potentiation in assay [2] and in assay [3] were 112% (active) and 326% (active), respectively. The result in assay [4] was inactive.
For `CCC(C)c1ccccc1OCCCNC1CCCC1` (stereo not given), the result in assay [1], in assay [2], in assay [3] and in assay [4] was inactive.
`CCC(/C=N/NC(=O)C1COc2ccccc2O1)CC` (stereo not given): the outcome in assay [1], in assay [2], in assay [3] and in assay [4] was inactive.
Regarding `COC(=O)C1C(c2ccc(OC)c(OC)c2)NC(c2ccc(OC)c(OC)c2)C(C(=O)OC)S1(=O)=O` (stereo not given), the outcome in assay [1], in assay [2], in assay [3] and in assay [4] was inactive.
For the compound `O=[N+]([O-])c1cccc(-c2ccc3nnc(SCc4ccccn4)n3n2)c1`, the outcome in assay [1], in assay [2], in assay [3] and in assay [4] was inactive.
Regarding `O=C(c1ccco1)N1CCN=C1SCc1ccc(F)cc1`, the result in assay [1], in assay [2], in assay [3] and in assay [4] was inactive.
Regarding `Cc1cccc(N=Cc2cc(Br)cc(Cl)c2O)c1`, in assay [1], the activation is 188% (active). Further, in assay [2], the potentiation is 27% (active). For the same compound, the outcome in assay [3] and in assay [4] was inactive.
With `Cc1cc(C=NCCO)c(C)n1-c1cc(Cl)ccc1Cl`, the result in assay [1], in assay [2], in assay [3] and in assay [4] was inactive.
`O=C(CN1CCCC1)Nc1ccc2c(c1)CCC2`: the outcome in assay [1], in assay [2], in assay [3] and in assay [4] was inactive.
On to `CCC1(c2ccccc2)NC(=S)N(c2ccc(C)cc2)N1` (stereo not given), for which the activation in assay [1] is 392% (active). The potentiation is 198% (active) in assay [2] and 522% (active) in assay [3]. Besides, the result in assay [4] was inactive.
The matching figures for `CCOC(=O)c1c(NS(C)(=O)=O)sc2c1CCC(C)C2` (stereo not given): 173% (active), 24.5% (active), 190% (active) and “inactive”.
As for `CC(C)c1nc2oc3c(NCC4CCCO4)ncnc3c2c2c1COC(C)(C)C2` (stereo not given), the outcome in assay [1], in assay [2], in assay [3] and in assay [4] was inactive.
Consider `O=C(Nc1nc2c(Br)cc(Br)cc2c(=O)s1)C1CCC1`, for which, in assay [1], the activation was 192% (active). Also, the potentiation was 29% (active) in assay [2] and 176% (active) in assay [3]. In assay [4], the result was inactive.
For `CCOC(=O)c1sc(C)nc1C1CCN(C(=O)OCC)CC1`, the outcome in assay [1], in assay [2], in assay [3] and in assay [4] was inactive.
On to `COc1ccccc1NC(=O)Cn1cnc2c(oc3nc4c(cc32)CCCC4)c1=O`, for which the result in assay [1], in assay [2], in assay [3] and in assay [4] was inactive.
